Activity calls are given as the source filed them. The calls are words filed in the database; no cut-off is given here.
Tests used:
[1] = Stability in rat plasma assessed as half life; format: ADME, cell-free
How it was run: (§1)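 Stability assessed as half-life in human, rat and mouse plasma and gastric fluid, and in human, rat and mouse liver microsomal preparations.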

[2] = Stability in mouse gastric fluid assessed as half life; format: ADME, tissue-based, Gastric juice; how it was run: as §1
[3] = Drug concentration in brain (unknown origin) at 2 mg/kg, iv measured after 15 mins; format: ADME, organism-based; conditions: read-out: Ct
How it was run: (§2)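 Cassette pharmacokinetics: compounds given together at 2 mg/kg iv; brain and plasma levels (µg/mL) measured at 15 min.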

[4] = Stability in human liver microsomes assessed as half life; format: ADME, Microsome; how it was run: as §1
[5] = biological target: T1, Fatty-acid amide hydrolase 1 (Rattus norvegicus, UniProt P97612); assay: Inhibition of rat recombinant His/GST-tagged FAAH expressed in Escherichia coli cells using AAMCA as substrate incubated for 15 mins followed by substrate addition and measured after every 20 mins for 4 hrs by fluorescence based assay
T1 sequence (P97612 whole entry): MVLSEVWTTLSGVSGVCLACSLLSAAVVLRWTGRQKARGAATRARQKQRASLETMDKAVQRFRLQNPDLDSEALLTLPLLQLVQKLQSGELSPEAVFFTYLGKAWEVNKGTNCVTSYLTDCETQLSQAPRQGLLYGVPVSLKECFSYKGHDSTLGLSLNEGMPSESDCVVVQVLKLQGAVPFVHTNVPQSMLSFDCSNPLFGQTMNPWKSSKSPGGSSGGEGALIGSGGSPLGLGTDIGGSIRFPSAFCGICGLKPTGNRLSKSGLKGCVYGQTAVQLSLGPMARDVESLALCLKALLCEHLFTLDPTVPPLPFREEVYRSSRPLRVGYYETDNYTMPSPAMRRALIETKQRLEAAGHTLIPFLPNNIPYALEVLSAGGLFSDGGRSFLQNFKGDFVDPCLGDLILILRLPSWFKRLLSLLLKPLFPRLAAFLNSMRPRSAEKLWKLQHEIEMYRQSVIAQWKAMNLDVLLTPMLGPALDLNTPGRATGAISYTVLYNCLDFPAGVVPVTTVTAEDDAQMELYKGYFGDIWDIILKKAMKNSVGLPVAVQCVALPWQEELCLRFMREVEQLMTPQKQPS
How it was run: (§3)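 Fluorescent enzyme assay in throughput format. Human recombinant FAAH or purified rat FAAH used arachidonoyl 7-amino-4-methylcoumarin amide as substrate; human recombinant MGL was run by a similar fluorometric procedure.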

[6] = Drug concentration in plasma (unknown origin) at 2 mg/kg, iv measured after 15 mins; format: ADME, organism-based; how it was run: as §2
[7] = Stability in mouse plasma assessed as half life; format: ADME, cell-free; how it was run: as §1
[8] = biological target: Cannabinoid receptor 1 (Rattus norvegicus) (UniProt P20272); assay: Displacement of [3H]CP55940 from CB1 receptor in rat brain by competition-equilibrium binding analysis
Target sequence in this assay (P20272 whole entry, looked up): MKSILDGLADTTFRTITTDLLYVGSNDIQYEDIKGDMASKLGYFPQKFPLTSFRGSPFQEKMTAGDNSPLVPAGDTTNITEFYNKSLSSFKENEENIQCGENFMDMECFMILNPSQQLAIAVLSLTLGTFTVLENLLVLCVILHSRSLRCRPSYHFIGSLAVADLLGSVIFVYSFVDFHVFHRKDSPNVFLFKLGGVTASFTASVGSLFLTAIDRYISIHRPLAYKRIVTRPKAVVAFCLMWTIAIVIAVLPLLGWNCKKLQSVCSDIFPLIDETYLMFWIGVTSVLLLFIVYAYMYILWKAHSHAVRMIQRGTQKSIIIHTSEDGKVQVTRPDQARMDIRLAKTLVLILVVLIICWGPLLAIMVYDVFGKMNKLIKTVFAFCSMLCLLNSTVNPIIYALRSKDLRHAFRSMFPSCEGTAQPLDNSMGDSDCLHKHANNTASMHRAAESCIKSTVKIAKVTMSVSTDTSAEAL

[9] = Stability in rat liver microsomes assessed as half life; format: ADME, Microsome; how it was run: as §1
[10] = Stability in rat gastric fluid assessed as half life; format: ADME, tissue-based, Gastric juice; how it was run: as §1
[11] = Stability in mouse liver microsomes assessed as half life; format: ADME, Microsome; how it was run: as §1
[12] = biological target: T2, Fatty-acid amide hydrolase 1 (Homo sapiens, UniProt O00519); assay: Inhibition of human recombinant MBP-tagged FAAH expressed in Escherichia coli cells using AAMCA as substrate incubated for 15 mins followed by substrate addition and measured after every 20 mins for 4 hrs by fluorescence based assay; how it was run: as §3
T2 sequence (O00519 whole entry): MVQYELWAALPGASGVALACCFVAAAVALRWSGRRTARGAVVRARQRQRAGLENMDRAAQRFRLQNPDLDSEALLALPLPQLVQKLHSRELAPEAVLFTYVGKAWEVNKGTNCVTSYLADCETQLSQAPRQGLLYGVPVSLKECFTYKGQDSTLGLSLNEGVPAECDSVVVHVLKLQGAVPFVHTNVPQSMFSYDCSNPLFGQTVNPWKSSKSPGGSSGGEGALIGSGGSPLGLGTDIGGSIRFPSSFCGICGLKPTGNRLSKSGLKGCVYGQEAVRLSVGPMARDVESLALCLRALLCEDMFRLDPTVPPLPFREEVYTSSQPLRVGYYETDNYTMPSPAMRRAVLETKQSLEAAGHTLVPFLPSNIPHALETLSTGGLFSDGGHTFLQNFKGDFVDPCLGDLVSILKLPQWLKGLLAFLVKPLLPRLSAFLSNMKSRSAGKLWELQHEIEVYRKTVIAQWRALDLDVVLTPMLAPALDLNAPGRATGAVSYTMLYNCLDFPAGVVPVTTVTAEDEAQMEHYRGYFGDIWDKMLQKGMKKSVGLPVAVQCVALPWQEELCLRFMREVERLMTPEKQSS

[13] = Stability in human gastric fluid assessed as half life; format: ADME, tissue-based, Gastric juice; how it was run: as §1
[14] = biological target: Cannabinoid receptor 2 (Homo sapiens) (UniProt P34972); assay: Displacement of [3H]CP55940 from human CB2 receptor expressed in HEK293 cells by competition-equilibrium binding analysis; format: cell-based
Cannabinoid receptor 2 (Homo sapiens), sequence (P34972 whole entry): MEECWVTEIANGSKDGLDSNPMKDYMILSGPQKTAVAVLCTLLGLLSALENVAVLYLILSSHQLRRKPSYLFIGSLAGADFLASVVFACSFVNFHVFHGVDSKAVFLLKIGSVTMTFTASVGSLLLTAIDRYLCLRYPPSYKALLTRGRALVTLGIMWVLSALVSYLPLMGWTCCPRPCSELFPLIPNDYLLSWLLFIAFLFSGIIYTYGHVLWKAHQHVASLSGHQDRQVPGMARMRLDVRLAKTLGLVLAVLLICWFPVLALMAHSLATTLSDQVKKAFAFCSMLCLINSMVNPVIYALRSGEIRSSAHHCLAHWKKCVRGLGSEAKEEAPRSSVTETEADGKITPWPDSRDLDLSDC
How it was run: (§4)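 HEK293 cell membranes expressing mouse or human CB2; competition-equilibrium binding against [3H]CP-55,940.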

[15] = biological target: Cannabinoid receptor 2 (Mus musculus) (UniProt P47936); assay: Displacement of [3H]CP55940 from mouse CB2 receptor expressed in HEK293 cells by competition-equilibrium binding analysis; format: cell-based; how it was run: as §4
Cannabinoid receptor 2 (Mus musculus), sequence (P47936 whole entry): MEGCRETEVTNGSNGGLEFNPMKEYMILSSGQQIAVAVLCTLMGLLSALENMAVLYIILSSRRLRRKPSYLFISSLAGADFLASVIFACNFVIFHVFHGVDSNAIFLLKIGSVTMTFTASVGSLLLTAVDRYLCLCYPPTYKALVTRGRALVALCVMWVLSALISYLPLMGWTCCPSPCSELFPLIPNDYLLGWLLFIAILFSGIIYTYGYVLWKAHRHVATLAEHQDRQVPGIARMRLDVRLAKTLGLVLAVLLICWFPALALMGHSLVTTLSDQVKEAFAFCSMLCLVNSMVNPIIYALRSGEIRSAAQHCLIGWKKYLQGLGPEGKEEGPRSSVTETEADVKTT

Homo sapiens [16] = species on record: Homo sapiens; assay: Selectivity ratio of IC50 for human recombinant His-tagged MGL expressed in Escherichia coli BL21 DE3 cells to IC50 for human recombinant MBP-tagged FAAH expressed in Escherichia coli cells by fluorescence based assay
[17] = Stability in human plasma assessed as half life; format: ADME, cell-free; how it was run: as §1
[18] = Selectivity ratio of IC50 for human full length ABHD6 expressed in Escherichia coli cells to IC50 for rat recombinant His/GST-tagged FAAH expressed in Escherichia coli cells by fluorescence based assay
[19] = Selectivity ratio of IC50 for human recombinant His-tagged MGL expressed in Escherichia coli BL21 DE3 cells to IC50 for rat recombinant His/GST-tagged FAAH expressed in Escherichia coli cells by fluorescence based assay
Monoglyceride lipase = biological target: T3, Monoglyceride lipase (Homo sapiens, UniProt Q99685); assay: Inhibition of human recombinant His-tagged MGL expressed in Escherichia coli BL21 DE3 cells using AHMMCE as substrate preincubated with enzyme for 15 mins followed by substrate addition and measured after every 15 mins for 3 hrs by fluorescence based assay; how it was run: as §3
T3 sequence (Q99685 whole entry): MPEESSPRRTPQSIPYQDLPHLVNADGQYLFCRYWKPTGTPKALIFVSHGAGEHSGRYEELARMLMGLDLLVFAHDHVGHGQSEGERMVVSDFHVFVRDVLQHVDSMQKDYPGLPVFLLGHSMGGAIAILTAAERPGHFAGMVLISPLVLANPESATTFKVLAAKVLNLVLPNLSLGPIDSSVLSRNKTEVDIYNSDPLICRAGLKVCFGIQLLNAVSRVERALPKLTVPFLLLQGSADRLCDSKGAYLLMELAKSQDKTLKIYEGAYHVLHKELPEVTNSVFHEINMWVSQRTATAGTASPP

Homo sapiens [20] = species on record: Homo sapiens; assay: Selectivity ratio of IC50 for human full length ABHD6 expressed in Escherichia coli cells to IC50 for human recombinant MBP-tagged FAAH expressed in Escherichia coli cells by fluorescence based assay
[21] = biological target: Cannabinoid receptor 1 (Rattus norvegicus) (UniProt P20272); assay: Displacement of [3H]CP55940 from CB1 receptor in rat brain by competition-equilibrium binding analysis; format: tissue-based
How it was run: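 Rat brain membranes as CB1 source; competition-equilibrium binding against [3H]CP-55,940.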
Target sequence in this assay (P20272 whole entry): as the sequence (P20272 whole entry, looked up) above

[22] = biological target: T4, Fatty-acid amide hydrolase 1 (Rattus norvegicus) (UniProt P97612); assay: Inhibition of rat recombinant His/GST-tagged FAAH expressed in Escherichia coli cells at 1 uM using AAMCA as substrate incubated for 15 mins followed by substrate addition and measured after every 20 mins for 4 hrs by fluorescence based assay relative to control
T4 sequence (whole entry): T1 sequence (P97612 whole entry)
How it was run: (§5)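 Fluorescent FAAH assay with arachidonoyl 7-amino-4-methylcoumarin amide as substrate; compound tested at a single concentration of 1 µM; percent inhibition reported.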

[23] = biological target: T5, Fatty-acid amide hydrolase 1 (Homo sapiens) (UniProt O00519); assay: Inhibition of human recombinant MBP-tagged FAAH expressed in Escherichia coli cells at 1 uM using AAMCA as substrate incubated for 15 mins followed by substrate addition and measured after every 20 mins for 4 hrs by fluorescence based assay relative to control; how it was run: as §5
T5 sequence (whole entry): T2 sequence (O00519 whole entry)

SMILES	half-life [1] [min]	half-life [2] [min]	half-life [4] [min]	IC50 [5] [nM]	half-life [7] [min]	Activity [8]	half-life [9] [min]	half-life [10] [min]	half-life [11] [min]	IC50 [12] [nM]	Activity [14]	Activity [15]	Ratio IC50 (Homo sapiens [16])	Ratio IC50 [18]	Ratio IC50 [19]	IC50 (Monoglyceride lipase) [nM]	Ratio IC50 (Homo sapiens [20])	Activity [21]	inhibition [22]	inhibition [23]	further results
O=C(Oc1cccc(N2CCS(=O)(=O)CC2)c1)N1CCC(c2ccc(OCCF)cc2)CC1	> 60	> 60	15 to 25	5.5	> 60	inactive	15 to 25	> 60	15 to 25	21.2	inactive	inactive	> 1000	> 1000	> 1000	> 1000	> 1000	inactive			concentration at 0.25 h [3]: 909 ng/mL; concentration at 0.25 h [6]: 388 ng/mL; half-life [13]: > 60 min; half-life [17]: > 60 min
O=C(Oc1cccc(N2CCS(=O)(=O)CC2)c1)N1CCN(c2ccc(F)cc2)CC12CC2						inactive					inactive	inactive						inactive	54%		
COc1ccc(N2CCN(C(=O)Oc3cccc(N4CCS(=O)(=O)CC4)c3)[C@@H](C(C)C)C2)cc1						inactive					inactive	inactive						inactive	inactive	inactive	
O=C(Oc1cccc(N2CCS(=O)(=O)CC2)c1)N1CCC2(CC1)COC2						inactive					inactive	inactive	> 1000	> 1000	> 1000	> 1000	> 1000	inactive	inactive	inactive	
C[C@H]1CN(c2ccccc2)CCN1C(=O)Oc1cccc(N2CCS(=O)(=O)CC2)c1						inactive					inactive	inactive						inactive	inactive	inactive	
O=C(Oc1cccc(N2CCS(=O)(=O)CC2)c1)N1CCC(c2ccc(F)cc2)CC1	> 60	> 60	15 to 25	2.3	> 60	inactive	15 to 25	> 60	15 to 25	10	inactive	inactive	> 1000	> 1000	> 1000	> 1000	> 1000	inactive			concentration at 0.25 h [3]: 1230 ng/mL; concentration at 0.25 h [6]: 474 ng/mL; half-life [13]: > 60 min; half-life [17]: > 60 min
C[C@@H]1CN(C(=O)Oc2cccc(N3CCS(=O)(=O)CC3)c2)[C@@H](C)CN1c1ccc(F)cc1						inactive					inactive	inactive						inactive	35%		
O=C(Oc1cccc(N2CCS(=O)(=O)CC2)c1)N1C[C@@H]2C[C@H]1CN2c1ccc(F)cc1				341		inactive					inactive	inactive	> 1000	> 1000	> 1000	> 1000	> 1000	inactive		67%	
O=C(Oc1cccc(N2CCS(=O)(=O)CC2)c1)N1CCN(c2ccnnc2)CC1						inactive					inactive	inactive	> 1000	> 1000	> 1000	> 1000	> 1000	inactive	inactive	inactive	
O=C(Oc1cccc(N2CCCCC2)c1)N1CCC(c2ccc(F)cc2)CC1	> 60	> 60	15 to 25	6.8	> 60	inactive	15 to 25	> 60	15 to 25	40	inactive	inactive	> 1000	> 1000	> 1000	> 1000	> 1000	inactive			half-life [13]: > 60 min; half-life [17]: > 60 min
O=C(Oc1cccc(N2CCOCC2)c1)N1CCC(c2ccc(F)cc2)CC1	> 60	> 60	15 to 25	2.93	> 60	inactive	15 to 25	> 60	15 to 25	16.3	inactive	inactive	> 1000	> 1000	> 1000	> 1000	> 1000	inactive			concentration at 0.25 h [3]: 508 ng/mL; concentration at 0.25 h [6]: 506 ng/mL; half-life [13]: > 60 min; half-life [17]: > 60 min

Source: ChEMBL document CHEMBL4359929, “Piperidine and piperazine inhibitors of fatty acid amide hydrolase targeting excitotoxic pathology” (Bioorg Med Chem, 2019)
